Experimental data taken from ChEMBL document CHEMBL1144069, “Cytotoxic activities of hypocretenolides from Leontodon hispidus” (J Nat Prod, 1999).
pIC50: −log10 of the molar value.

How the values were obtained:
Assay type in all cases: functional, cell-based
[1] = Cytotoxicity against human GTB cells after 5 hrs by MTT assay
Summary of the method: (§1)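 Leukemic cells at 0.5 × 10^6 cells/mL in RPMI were exposed to 0.01–2.00 µM compound (0.1% final DMSO) at 37 °C and 5% CO2. Viability was measured as MTT formazan, dissolved in DMSO and read at 550 and 630 nm. Three wells per point, on three separate days (n = 9). IC50 was taken graphically from per-experiment dose curves.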

[2] = test system: HL-60; assay: Cytotoxicity against human HL-60 cells after 5 hrs by MTT assay; details: HL-60, 5 h; summary of the method: as §1
[3] = test system: A-431; assay: Cytotoxicity against human A431 cells after 24 hrs by [3H]thymidine incorporation assay
Summary of the method: (§2)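 Adherent tumor cells (100 µL at 1 × 10^6 cells/mL) were overlaid with 100 µL of medium containing compound in the 0.25–4.00 µM range (0.1% final DMSO). The medium control had no compound. Cells were incubated for 24, 48 or 72 h at 37 °C and 5% CO2, then pulsed 24 h with 3H-thymidine. They were harvested onto glass filters and counted by liquid scintillation. Three wells per point, on three separate days (n = 9). IC50 was taken graphically.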

[4] = test system: A-431; assay: Cytotoxicity against human A431 cells after 48 hrs by [3H]thymidine incorporation assay; summary of the method: as §2
[5] = test system: A-431; assay: Cytotoxicity against human A431 cells after 72 hrs by [3H]thymidine incorporation assay; summary of the method: as §2
[6] = test system: HEp-2; assay: Cytotoxicity against human HEP2 cells after 24 hrs by [3H]thymidine incorporation assay; summary of the method: as §2
[7] = test system: HEp-2; assay: Cytotoxicity against human HEP2 cells after 48 hrs by [3H]thymidine incorporation assay; summary of the method: as §2
[8] = test system: HEp-2; assay: Cytotoxicity against human HEP2 cells after 72 hrs by [3H]thymidine incorporation assay; summary of the method: as §2
[9] = test system: MCF7; assay: Cytotoxicity against human MCF7 cells after 24 hrs by [3H]thymidine incorporation assay; summary of the method: as §2
[10] = test system: MCF7; assay: Cytotoxicity against human MCF7 cells after 48 hrs by [3H]thymidine incorporation assay; summary of the method: as §2
[11] = test system: MCF7; assay: Cytotoxicity against human MCF7 cells after 72 hrs by [3H]thymidine incorporation assay; summary of the method: as §2
[12] = test system: OVCAR-3; assay: Cytotoxicity against human OVCAR-3 cells after 24 hrs by [3H]thymidine incorporation assay; summary of the method: as §2
[13] = test system: OVCAR-3; assay: Cytotoxicity against human OVCAR-3 cells after 48 hrs by [3H]thymidine incorporation assay; summary of the method: as §2
[14] = test system: OVCAR-3; assay: Cytotoxicity against human OVCAR-3 cells after 72 hrs by [3H]thymidine incorporation assay; summary of the method: as §2
[15] = Cytotoxicity against human SK MEL28 cells after 24 hrs by [3H]thymidine incorporation assay; details: SK-MEL-28; summary of the method: as §2
[16] = Cytotoxicity against human SK MEL28 cells after 48 hrs by [3H]thymidine incorporation assay; details: SK-MEL-28; summary of the method: as §2
[17] = Cytotoxicity against human SK MEL28 cells after 72 hrs by [3H]thymidine incorporation assay; details: SK-MEL-28; summary of the method: as §2
[18] = Cytotoxicity against human SK37 cells after 24 hrs by [3H]thymidine incorporation assay; summary of the method: as §2
[19] = Cytotoxicity against human SK37 cells after 48 hrs by [3H]thymidine incorporation assay; summary of the method: as §2
[20] = Cytotoxicity against human SK37 cells after 72 hrs by [3H]thymidine incorporation assay; summary of the method: as §2
[21] = test system: SW872; assay: Cytotoxicity against human SW872 cells after 24 hrs by [3H]thymidine incorporation assay; summary of the method: as §2
[22] = test system: SW872; assay: Cytotoxicity against human SW872 cells after 48 hrs by [3H]thymidine incorporation assay; summary of the method: as §2
[23] = test system: SW872; assay: Cytotoxicity against human SW872 cells after 72 hrs by [3H]thymidine incorporation assay
Summary of the method: (§3)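 Adherent tumour cells at 1 × 10^6 cells/mL (100 µL per well) overlaid with an equal volume of medium carrying test substance across 0.25–4.00 µM. Medium-only controls. Incubated 24, 48 or 72 h at 37 °C, 5% CO2, then pulsed 24 h with 3H-thymidine and harvested onto glass filters for scintillation counting. Final DMSO 0.1%. Triplicate wells, three days (n = 9). IC50 read graphically from each experiment's dose curve.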

[24] = test system: ZR-75-1; assay: Cytotoxicity against human ZR-75-1 cells after 24 hrs by [3H]thymidine incorporation assay; summary of the method: as §3
[25] = test system: ZR-75-1; assay: Cytotoxicity against human ZR-75-1 cells after 48 hrs by [3H]thymidine incorporation assay; summary of the method: as §3
[26] = test system: ZR-75-1; assay: Cytotoxicity against human ZR-75-1 cells after 72 hrs by [3H]thymidine incorporation assay; summary of the method: as §3

## C=C1C(=O)O[C@@H]2C[C@@H](C)[C@@H]3C=CC(=O)[C@@]3(C)[C@@H](O)[C@H]12 [HELENALIN]
[1]
  pIC50: 6.57
[2]
  pIC50: 6.49
[3]
  pIC50: 6.05
[4]
  pIC50: 6.05
[5]
  pIC50: 6.10
[6]
  pIC50: 6.05
[7]
  pIC50: 6.05
[8]
  pIC50: 6.10
[9]
  pIC50: 6.10
[10]
  pIC50: 6.30
[11]
  pIC50: 6.15
[12]
  pIC50: 5.85
[13]
  pIC50: 5.80
[14]
  pIC50: 5.77
[15]
  pIC50: 5.89
[16]
  pIC50: 6.05
[17]
  pIC50: 6.30
[18]
  pIC50: 5.89
[19]
  pIC50: 5.92
[20]
  pIC50: 6.15
[21]
  pIC50: 5.85
[22]
  pIC50: 5.92
[23]
  pIC50: 5.92
[24]
  pIC50: 6.15
[25]
  pIC50: 6.10
[26]
  pIC50: 5.96

## C=C1C(=O)O[C@]23C[C@H]1CCC(CO)=C2C(=O)C=C3C
[1]
  pIC50: 6.59
[2]
  pIC50: 6.59
[3]
  pIC50: 5.82
[4]
  pIC50: 5.89
[5]
  pIC50: 6.05
[6]
  pIC50: 5.82
[7]
  pIC50: 5.89
[8]
  pIC50: 5.96
[9]
  pIC50: 6.10
[10]
  pIC50: 6.15
[11]
  pIC50: 6.00
[12]
  pIC50: 5.72
[13]
  pIC50: 5.68
[14]
  pIC50: 5.74
[15]
  pIC50: 5.55
[16]
  pIC50: 5.59
[17]
  pIC50: 5.92
[18]
  pIC50: 5.49
[19]
  pIC50: 5.62
[20]
  pIC50: 5.74
[21]
  pIC50: 5.51
[22]
  pIC50: 5.66
[23]
  pIC50: 5.55
[24]
  pIC50: 6.22
[25]
  pIC50: 6.05
[26]
  pIC50: 6.00
